Measles CPE: protection of cells from measles virus | hit rate 1.5% among 140,000 | Measles virus-infected cells, CPE protection, absorbance | protection (pct of control), % at 4 µM; in the data active means protection mostly above about 24%, no sharp cut-off; inactive means mostly below about 26%
hDAT+cocaine: human DAT dopamine uptake with cocaine, either direction. LLC-PK1 hDAT cells, [14C]-dopamine uptake with cocaine IC80; actives deviate in either direction. B-score at 10 µM. hit rate 1.3% among 110,000;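 active means Z score or B-score, a plate-position-corrected score, falls beyond the plate's 99.7% confidence bounds, in either direction; inactive means both scores lie inside the 99.7% bounds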
Pyk2 oligo antag: blocks oligomerization of human Pyk2 in cells. Q14289. Q293 cells, Pyk2 FERM NanoBiT luminescence; hits give low values. z-score (the deposit names both 25 µM and 10 µM). hit rate 0.83% among 99,000;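 active means Z-score of -3 or lower, scaled per plate to the spread of control and sample wells; inactive means z-score above -3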;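 further: negative z-score means lost luminescence so less FERM oligomerization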
HIV Rev-RRE inh: disrupts HIV-1 Rev binding to RRE RNA; Rev peptide-RRE RNA binding, FRET; hit rate 0.79% among 97,000; inhibition, % at 8 µM; AID 704; P05866;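 active means inhibition above the screen-wide mean plus 3 SD, cut at about 35% in these data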
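Test system: Cy5-tagged RRE RNA duplex with fluorescein-tagged Rev peptide; Probe or stimulus: labelled Rev peptide; Schedule: 5 min preincubation and 15 min binding, 25 °C; Signal: FRET fluorescence readout; Evaluation: % inhibition from 671/540 nm acceptor-to-donor ratio, scaled between controls; Control set: DMSO and neomycin B.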
Cav3 T inh: blocks human Cav3.2 T-type calcium channel; O95180; Cav3.2-expressing cells, Fluo-4 calcium fluorescence FDSS; hits give low values; B-score at 10 µM; hit rate 4% among 100,000; AID 449739;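 active means single-dose well whose peak fluorescence ratio is a statistical outlier from its plate by either plate-standardised score or position-corrected B-score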
Target sequence (O95180 whole entry, looked up): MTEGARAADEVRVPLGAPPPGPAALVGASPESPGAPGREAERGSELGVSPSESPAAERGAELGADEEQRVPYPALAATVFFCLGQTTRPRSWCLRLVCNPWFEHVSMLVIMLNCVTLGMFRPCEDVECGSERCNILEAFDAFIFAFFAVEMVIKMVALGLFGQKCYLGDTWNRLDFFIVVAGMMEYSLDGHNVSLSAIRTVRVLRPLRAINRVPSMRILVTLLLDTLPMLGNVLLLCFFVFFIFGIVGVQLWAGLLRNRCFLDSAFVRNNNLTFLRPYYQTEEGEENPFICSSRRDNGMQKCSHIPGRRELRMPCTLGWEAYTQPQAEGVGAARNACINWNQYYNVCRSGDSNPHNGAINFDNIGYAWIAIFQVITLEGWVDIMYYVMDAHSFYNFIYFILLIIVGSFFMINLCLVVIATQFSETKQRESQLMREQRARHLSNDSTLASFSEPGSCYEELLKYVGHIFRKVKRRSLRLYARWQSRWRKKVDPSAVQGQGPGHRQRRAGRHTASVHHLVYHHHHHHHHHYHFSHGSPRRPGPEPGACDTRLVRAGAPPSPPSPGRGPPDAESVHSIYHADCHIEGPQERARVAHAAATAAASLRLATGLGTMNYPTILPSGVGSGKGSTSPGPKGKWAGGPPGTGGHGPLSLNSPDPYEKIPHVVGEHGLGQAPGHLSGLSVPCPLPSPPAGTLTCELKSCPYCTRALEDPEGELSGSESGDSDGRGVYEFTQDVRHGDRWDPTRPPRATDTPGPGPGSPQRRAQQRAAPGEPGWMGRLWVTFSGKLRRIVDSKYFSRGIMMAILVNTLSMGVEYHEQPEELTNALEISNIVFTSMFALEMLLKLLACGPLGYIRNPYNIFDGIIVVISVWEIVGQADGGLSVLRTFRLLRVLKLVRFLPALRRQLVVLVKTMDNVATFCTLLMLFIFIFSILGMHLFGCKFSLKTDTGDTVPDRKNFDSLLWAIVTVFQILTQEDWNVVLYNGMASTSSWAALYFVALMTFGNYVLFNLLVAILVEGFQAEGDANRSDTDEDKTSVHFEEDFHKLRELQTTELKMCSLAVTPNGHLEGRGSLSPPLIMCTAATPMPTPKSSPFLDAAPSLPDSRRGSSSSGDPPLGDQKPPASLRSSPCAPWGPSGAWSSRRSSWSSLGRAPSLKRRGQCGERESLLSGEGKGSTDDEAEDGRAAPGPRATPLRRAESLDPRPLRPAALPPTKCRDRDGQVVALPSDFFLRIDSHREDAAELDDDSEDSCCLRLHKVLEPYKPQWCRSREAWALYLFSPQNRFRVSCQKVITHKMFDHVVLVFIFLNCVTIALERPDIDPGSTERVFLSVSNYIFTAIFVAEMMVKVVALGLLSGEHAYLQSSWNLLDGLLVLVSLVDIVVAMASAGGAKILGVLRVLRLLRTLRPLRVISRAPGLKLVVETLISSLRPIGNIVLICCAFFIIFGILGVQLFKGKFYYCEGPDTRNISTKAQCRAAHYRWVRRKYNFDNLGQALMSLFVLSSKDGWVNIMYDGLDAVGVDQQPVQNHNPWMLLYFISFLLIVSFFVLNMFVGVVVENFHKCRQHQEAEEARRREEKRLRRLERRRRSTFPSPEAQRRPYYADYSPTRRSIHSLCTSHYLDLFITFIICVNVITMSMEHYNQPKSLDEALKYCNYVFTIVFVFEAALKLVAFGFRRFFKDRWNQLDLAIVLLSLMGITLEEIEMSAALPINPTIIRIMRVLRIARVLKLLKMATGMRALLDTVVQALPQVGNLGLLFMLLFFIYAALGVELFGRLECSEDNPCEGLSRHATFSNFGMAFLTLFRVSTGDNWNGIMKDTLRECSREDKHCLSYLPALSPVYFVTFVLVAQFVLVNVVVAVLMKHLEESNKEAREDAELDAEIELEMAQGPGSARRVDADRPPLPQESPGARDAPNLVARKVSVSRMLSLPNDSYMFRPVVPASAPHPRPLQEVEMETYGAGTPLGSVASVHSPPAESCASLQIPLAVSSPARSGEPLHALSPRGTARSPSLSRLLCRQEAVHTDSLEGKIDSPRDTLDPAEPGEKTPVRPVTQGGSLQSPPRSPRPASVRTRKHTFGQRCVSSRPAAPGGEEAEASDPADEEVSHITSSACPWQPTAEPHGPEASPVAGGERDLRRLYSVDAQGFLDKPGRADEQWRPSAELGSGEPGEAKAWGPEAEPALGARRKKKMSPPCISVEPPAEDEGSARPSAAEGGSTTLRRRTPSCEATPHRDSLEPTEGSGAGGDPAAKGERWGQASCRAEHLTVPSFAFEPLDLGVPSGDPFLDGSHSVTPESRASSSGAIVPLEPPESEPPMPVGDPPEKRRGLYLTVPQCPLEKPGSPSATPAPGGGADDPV
Phagocyt inh: blocks phagocytosis by macrophages; J774A.1 macrophage IgG-bead phagocytosis, imaging; inhibition, % at 5 µM; hit rate 0.07% among 110,000; AID 1029;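 active means inhibition above the mean of the plate negative controls plus 5 SD, cut at about 13% in these data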;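 further: phagocytic index as fraction of beads internalized from green versus red external bead signal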
Hits are given with their value; i = inactive; nt = no result given; [ ] = another dose, or the depositor's remark. Most compounds without a hit are left out; they make up all but 5.9% or so of the library.

SMILES | Measles CPE | hDAT+cocaine | Pyk2 oligo antag | HIV Rev-RRE inh | Cav3 T inh | Phagocyt inh
CCOC(=O)c1ccc(NC(=O)CN2CCc3ccccc3C2)cc1 | i | i | i | i | -5.2 | i
Clc1ccc(OCCN2CCCCC2)cc1Cl | i | nt | nt | nt | nt | i
Cc1noc(NS(=O)(=O)c2ccc(NC(=O)CCC3CCCCC3)cc2)c1C | i | i | i | i | i | i
CCc1c(C)nc2[nH]nc(NC(=O)C(F)(F)F)n2c1=O | 51 | i | i | i | i | i
COC(=O)c1ccc2[nH]c(C)c(CN3CCCC3)c(=O)c2c1 | 48 | i | i | nt | i | i
COc1ccc(-c2cc(C(=O)OC(C)C(=O)Nc3c(C)n(C)n(-c4ccccc4)c3=O)c3ccccc3n2)cc1 (stereo not given) | i | nt | nt | nt | nt | i
CCN(CC)C(=O)CC(c1ccc2c(c1)OCO2)c1c(OC)cc(OC)c2ccc(=O)oc12 (stereo not given) | nt | 2.7 | nt | nt | i | nt
CCOC(=O)N1CCN(c2ncnc3c2[nH]c2ccc(F)cc23)CC1 | i | i | -3.03 | i | i | i
C/C(CCN1CCc2nc(-c3ccccc3)c(-c3ccccc3)cc2C1)=N\O[C@@H](C)c1cc(-c2c(C)cc(C)cc2C)no1 | i | nt | nt | nt | nt | nt
COc1cccc(OCCNc2cc(N3CCCCC3)ccc2[N+](=O)[O-])c1 | i | i | i | i | -4.1 | i
NC(=S)Nc1cccc2cc3ccccc3cc12 | i | i | i | 102[fluorescence artefact?] | i | i
CC(C)Sc1nc2c(c(=O)n(C)c(=O)n2C)n1Cc1ccc(Cl)cc1 | i | i | i | i | -4.5 | i
Cc1ccc(NCN2C(=O)C3CC=CCC3C2=O)cc1 (stereo not given) | i | i | i | i | i | nt
Cc1cccc(-n2c(=S)[nH]c3c(oc4ccccc43)c2=O)c1 | i | nt | nt | nt | nt | i
O/N=C\c1ccc(-c2ccccc2)o1 | 31 | nt | nt | nt | nt | i
O=S(=O)(NNc1ccc(Cl)nn1)c1ccc(F)cc1 | i | nt | nt | nt | nt | i
CC(C)CNC(=O)c1ccc(Cl)c(N)c1 | i | nt | nt | nt | nt | i
COc1ccc2nc(NC(=O)C(NS(=O)(=O)c3cccc4nsnc34)C(C)C)sc2c1 (stereo not given) | i | nt | nt | i | nt | i
C=CCn1c(SC(C)C(=O)NCCC2=CCCCC2)nc2ccccc2c1=O (stereo not given) | i | i | i | i | -6.1 | i
Cc1ccc(NC(=O)CSC(N)=O)cc1Cl | i | i | i | i | -6.3 | i
COc1ccc(/C=N/Nc2c(Cl)cc(Cl)cc2Cl)cc1CN1CCOCC1 | i | nt | nt | nt | nt | i
Cc1ccc(S(=O)(=O)N2CCSC2)cc1C | i | i | i | i | i | i
Cc1ccccc1CNC(=O)c1ccc(CSCc2ccccc2)cc1 | i | i | i | i | -5.92 | i
CCCNC(=O)C(=O)N/N=C/c1cccs1 | 50 | nt | i | nt | nt | i
CCCOc1ccc(NC(=O)C(=O)NCCCn2ccnc2)cc1 | i | nt | nt | nt | nt | i
SMILES | Measles CPE | hDAT+cocaine | Pyk2 oligo antag | HIV Rev-RRE inh | Cav3 T inh | Phagocyt inh
Cc1noc(C)c1S(=O)(=O)NCCCN1CCN(Cc2ccccc2)CC1 | 30 | i | nt | i | i | nt
CCN(CC)C(=O)Nc1c(C)n(C)n(-c2ccccc2)c1=O | i | i | i | i | i | nt
CCN(CC)S(=O)(=O)c1ccc(NC(=O)C(C)N(c2ccccc2)S(C)(=O)=O)cc1 (stereo not given) | i | 2.5 | i | i | i | nt
COc1ccc(N(CC(=O)NC2CCCC2)C(=O)Cn2nnc(-c3ccc(C)cc3)n2)cc1 | i | 2.5 | i | i | -6.7 | nt
Cc1nc(SCC(=O)NCc2ccc3c(c2)OCO3)c(C#N)c2c1CCCC2 | nt | i | i | i | -4 | i
CC1=C(C(=O)OC(C)(C)C)C(c2cccs2)NC(=O)N1 (stereo not given) | i | nt | nt | nt | nt | i
O=C(NCCC1=CCCCC1)C1CCN(C(=O)c2ccc(Br)cc2)CC1 | 30 | nt | nt | nt | nt | i
COCCCNC(=O)c1c(N)n(-c2cccc(S(N)(=O)=O)c2)c2nc3ccccc3nc12 | 42 | i | i | i | i | i
COc1cccc(S(=O)(=O)N2CCN(c3ccccc3F)CC2)c1 | 34 | i | i | i | i | i
c1csc(C(c2nnnn2C2CCCC2)N2CCCC3(CCCCC3)C2)c1 (stereo not given) | i | i | i | i | -5.7 | i
C#CCNC(=O)C1=C[C@H](c2ccc3c(c2)OCO3)[C@@H](CCCO)[C@H](OCC)O1 | nt | i | nt | nt | i | nt
Cc1c(C(=O)NCc2ccc3c(c2)OCO3)oc2ccc(S(=O)(=O)N3CCC(C)CC3)cc12 | i | i | i | i | -4.8 | nt
COc1ccccc1/C=N/n1c(N)c(S(=O)(=O)c2cccs2)c2nc3ccccc3nc21 | i | 3.5 | i | i | nt | i
COc1c(Cl)cc(C(=O)Nc2ccccc2C(=O)O)cc1Cl | i | i | -3.1 | i | i | nt
COc1ccc(/C=N/OCC(=O)NCc2cccs2)c(OC)c1 | i | nt | nt | nt | nt | i
CC(=O)N(C)C1=C(N2CCOCC2)C(=O)c2ccccc2C1=O | i | -4.3 | i | i | i | i
Cc1nn(C(C)(C)C)c(OC(=O)c2ccc3c(c2)OCO3)c1S(=O)(=O)c1ccccc1 | i | i | i | i | i | nt
O=C(NCc1ccccn1)C1CCC(=O)N1C1CCCC1 (stereo not given) | nt | i | nt | i | nt | nt
O=C(CN(C(=O)Cn1nnc(-c2cccs2)n1)c1ccc2c(c1)OCCO2)NCc1ccccc1 | i | i | -3 | i | i | i
c1csc(C(c2nnnn2C2CCCCC2)N2CCN(c3nc4ccccc4s3)CC2)c1 (stereo not given) | i | i | i | i | -3.8 | nt
Cc1c(NS(C)(=O)=O)c(=O)n(-c2ccccc2)n1C | 55 | i | i | nt | i | i
O=C(NCC1CCCO1)c1ccc(N2CCCCC2)nc1 (stereo not given) | i | i | i | i | i | i
O=C(c1c(F)cccc1F)N1CCN(c2cccc(C(F)(F)F)c2)CC1 | i | i | i | nt | i | i
NC(=O)C1CCN(C(=O)COc2ccc(S(=O)(=O)NCc3ccccc3)cc2Cl)CC1 | i | nt | i | nt | nt | i
CC(=O)N(C)C1=C(O)c2ccccc2C(=O)C1=O | 39 | i | i | i | i | i
SMILES | Measles CPE | hDAT+cocaine | Pyk2 oligo antag | HIV Rev-RRE inh | Cav3 T inh | Phagocyt inh
O=C(Nc1ccc(Br)cc1)C1CCN(C(=O)c2ccc(F)cc2)CC1 | i | nt | nt | nt | nt | i
Cn1c(COc2ccc(Cl)cc2)nnc1SCc1ncc(-c2ccccc2)o1 | i | i | i | i | -9.9 | i
O=C(NCc1ccc2c(c1)OCO2)c1nn2cccnc2c1Cl | i | i | i | i | i | i
O=C(C(Cc1ccccc1)n1cccc1)N1CCc2ccccc21 (stereo not given) | i | i | nt | nt | -6.2 | i
COc1cc(OC)c(C2=NOC(C(=O)NCc3ccc4c(c3)OCO4)C2)cc1Cl (stereo not given) | i | i | i | i | i | i
C=CCNC(=O)COC(=O)c1ccc(Cl)c(S(=O)(=O)N(Cc2ccccc2)c2ccccc2)c1 | i | nt | nt | nt | nt | i
O=C(NNC(=S)Nc1ccc(Cl)cc1Cl)c1ccc(N2CCOCC2)c([N+](=O)[O-])c1 | i | nt | nt | nt | nt | i
CCCCCC(=O)Cc1cc(O)cc2c1C(=O)Oc1cc(O)c(C(=O)O)c(CCCCC)c1O2 | nt | i | nt | nt | i | nt

Source: PubChem
